Active and inactive are the calls of the source.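 The calls were made as follows, unless noted: active = viability at or below 30% in both replicate assays; inconclusive = viability at or below 30% in just one of the two assays; inactive = the rest.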
What was measured:
[1] = Her2 expression decrease, cell viability multiplex – SKBR3 breast tumor cells, AlphaScreen, ATP viability, primary screen (AID 461;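 active = Her2 level under about 52% in both replicate screens, with viability over 70% of control, limit read from the data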;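 as to Her2 level: lower value means less Her2 protein in the cells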;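 as to viability: percent of carrier control wells set as 100% viability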); conditions: SKBR3 Her2 protein level, 18-24 h, measured here: SKBR3 viability, ATP luminescence, at 10 µM
[2] = biological target: Receptor tyrosine-protein kinase erbB-2 (Homo sapiens) (UniProt P04626); assay: as above; conditions: 18-24 h, at 10 µM, stronger effect = lower value
[3] = reduced viability of SK-BR-3 breast cancer cells – cell-based, 24 h, human, pilot screen (AID 572;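 active = viability at or below 10% of carrier control in both of two separate runs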;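 also: compound exposure lasted between 18 and 24 h rather than exactly 24 h; 100% = carrier-treated control wells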); conditions: SK-BR-3 viability, CellTiter-Glo luminescence, at 10 µM, stronger effect = lower value
[4] = HUVEC growth inhibition – cell-based, human, primary screen (AID 575); conditions: HUVEC proliferation, CellTiter-Glo luminescence, 72 h; at 10 µM; stronger effect = lower value;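 also: 100% = median of untreated cell wells with 0.1% DMSO on each plate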
How it was run: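 Test system: primary human umbilical vein endothelial cells; medium: endothelial basal medium with 2% FBS plus growth supplements; dosing: 10 µM compound only; times: 72 h treatment at 37 °C; signal: CTG luminescence; read-out: % viability relative to median vehicle-well signal on each plate; control set: vehicle and MePR control wells; plate: 384-well, collagen-coated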

[5] = H69AR cell proliferation blockers – human, duplicate replicates, primary screen (AID 580;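 active = viability at or under a set limit in both replicates, limit being median viability minus 3 SD, cut at about 48% in these data, passing the limit was not always enough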;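 also: 100% = mean luminescence of untreated wells and 0% = no signal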); conditions: H69AR lung tumor cells viability, ATP luminescence, 72 h; at 10 µM; stronger effect = lower value
[6] = MRP1 drug-resistance reversers in H69AR cells – cell-based, doxorubicin co-treatment, pilot screen (AID 601;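 active = viability loss from added drug above about 55%, and viability with drug at most 40%, in both replicates, limit read from the data, passing the limit was not always enough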); conditions: CellTiter-Glo, 72 h, at 10 µM; for differential viability (reversal): stronger effect = higher value
[7] = yeast transport mutant growth inhibition pilot in 384-well plates, post-Golgi transport modulator project (AID 636; in the data active = inhibition above about 31%); conditions: absorbance 615 nm, about 18 h, stronger effect = higher value
[8] = growth suppression of yeast trafficking mutant, preliminary HTS, modulators of trafficking downstream of Golgi apparatus project, 1536-format plate, OD 615 nm (AID 637; in the data active = inhibition above about 30%); conditions: yeast transport mutant growth, absorbance 615 nm, 18 h; stronger effect = higher value
[9] = H69AR cells + 2 uM doxorubicin, measured here: viability with 2 uM doxorubicin, stronger effect = lower value
[10] = H69AR cells, compound alone cytotoxicity

Chain of Receptor tyrosine-protein kinase erbB-2 (Homo sapiens) (P04626 whole entry, looked up): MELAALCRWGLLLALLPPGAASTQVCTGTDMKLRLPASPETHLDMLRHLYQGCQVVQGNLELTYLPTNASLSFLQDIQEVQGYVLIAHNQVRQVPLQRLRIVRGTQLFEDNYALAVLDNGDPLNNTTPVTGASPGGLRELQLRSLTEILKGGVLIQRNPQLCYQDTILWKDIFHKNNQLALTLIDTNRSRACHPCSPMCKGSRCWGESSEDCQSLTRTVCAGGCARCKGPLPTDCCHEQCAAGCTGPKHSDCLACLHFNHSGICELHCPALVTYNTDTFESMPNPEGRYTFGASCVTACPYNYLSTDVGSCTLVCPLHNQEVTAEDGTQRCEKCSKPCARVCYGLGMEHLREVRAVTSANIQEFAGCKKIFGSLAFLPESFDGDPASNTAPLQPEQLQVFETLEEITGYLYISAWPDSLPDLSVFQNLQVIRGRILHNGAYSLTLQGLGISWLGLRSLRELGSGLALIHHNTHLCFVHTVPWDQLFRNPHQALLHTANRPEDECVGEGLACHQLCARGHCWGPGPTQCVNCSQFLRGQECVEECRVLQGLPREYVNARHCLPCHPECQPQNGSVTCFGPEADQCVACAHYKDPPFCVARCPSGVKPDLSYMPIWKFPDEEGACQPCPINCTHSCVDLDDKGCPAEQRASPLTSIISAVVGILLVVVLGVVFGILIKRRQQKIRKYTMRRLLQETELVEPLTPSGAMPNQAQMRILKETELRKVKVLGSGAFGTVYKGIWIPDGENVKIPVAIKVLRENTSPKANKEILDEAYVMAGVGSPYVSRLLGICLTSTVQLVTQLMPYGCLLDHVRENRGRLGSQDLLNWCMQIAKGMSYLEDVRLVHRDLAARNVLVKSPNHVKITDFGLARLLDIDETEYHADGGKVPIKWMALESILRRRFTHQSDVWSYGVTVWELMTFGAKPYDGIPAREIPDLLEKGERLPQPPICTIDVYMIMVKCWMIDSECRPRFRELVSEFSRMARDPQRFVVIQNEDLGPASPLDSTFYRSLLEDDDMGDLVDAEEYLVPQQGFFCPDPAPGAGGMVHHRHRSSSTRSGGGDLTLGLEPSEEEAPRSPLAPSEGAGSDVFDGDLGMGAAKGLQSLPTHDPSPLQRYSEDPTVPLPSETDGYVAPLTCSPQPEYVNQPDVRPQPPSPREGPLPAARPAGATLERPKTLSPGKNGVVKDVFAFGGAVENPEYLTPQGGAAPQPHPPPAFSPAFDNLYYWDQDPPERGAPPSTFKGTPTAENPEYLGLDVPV

| SMILES | viability [1] [%] | Her2 level [2] | viability [3] | viability [4] | viability [5] | differential viability (reversal) ([6]; H69AR cells + 2 uM doxorubicin) | viability [6, 9] [%] | viability [6, 10] [%] | inhibition [7] | inhibition [8] |
| --- | --- | --- | --- | --- | --- | --- | --- | --- | --- | --- |
| O=C(CN1CCC(n2nnc3cc(F)ccc32)CC1)Nc1ccc2c(c1)CCC2 | 93 | 104% (inactive) | 93% (inactive) | 79.5% (inactive) | 86.3% (inactive) | -5.55% (inactive) | 91.8 | 86.3 | -4.59% (inactive) | -3.5% (inactive) |
| Cn1ccnc1SCCC#N | 100 | 89.5% (inactive) | 100% (inactive) | 92.5% (inactive) | 99% (inactive) | 1.65% (inactive) | 97.3 | 99 | -2% (inactive) | 11% (inactive) |
| CCCN(CCC)C(=O)C1CCN(c2cc(C)nc3c(-c4ccc(OC)c(OC)c4)c(C)nn23)CC1 | 81.5 | 88% (inactive) | 81.5% (inactive) | 58.1% (inactive) | 69.1% (inactive) | 44% (inactive) | 25 | 69.1 | -0.13% (inactive) | -5.08% (inactive) |
| O=C(Cn1c(=O)[nH]n(-c2ccccc2)c1=O)N1CCCc2ccccc21 | 116 | 96% (inactive) | 116% (inactive) | 82.1% (inactive) | 93.7% (inactive) | 8.74% (inactive) | 85 | 93.7 | -5.73% (inactive) | -4.92% (inactive) |
| CCN(CC)CCCC1(CN)OCCc2ccccc21 (stereo not given) | 98.5 | 88.5% (inactive) | 98.5% (inactive) | 93.3% (inactive) | 83.8% (inactive) | -18.9% (inactive) | 103 | 83.8 | -0.39% (inactive) | 23.8% (inactive) |
| COc1ccc2cc(C(=O)NCc3ccco3)c(=Nc3ccc(C(=O)O)cc3)oc2c1 | 68 | 83% (inactive) | 68% (inactive) | 77.4% (inactive) | 55% (inactive) | -14.1% (inactive) | 69.1 | 55 | -5% (inactive) | -1% (inactive) |
| CCOC(=O)c1[nH]c(=O)c2ccccc2c1O | 106 | 94.5% (inactive) | 106% (inactive) | 95.8% (inactive) | 90.8% (inactive) | -0.03% (inactive) | 90.8 | 90.8 | -10% (inactive) | -8.41% (inactive) |
| Cc1cc2c(cc1C)C(=O)NC(C)(C)C2 | 104 | 98% (inactive) | 104% (inactive) | 79.4% (inactive) | 95.2% (inactive) | -13.8% (inactive) | 109 | 95.2 | -2.7% (inactive) | -1.15% (inactive) |
| CCOC(=O)CC1=C(C(=O)OCC)C(c2ccc(C)o2)C(C#N)=C(N)O1 (stereo not given) | 95 | 104% (inactive) | 95% (inactive) | 107% (inactive) | 85.6% (inactive) | 8.26% (inactive) | 77.3 | 85.6 | 0.65% (inactive) | -9.05% (inactive) |
| COc1ccc(C2C(C#N)=C(N)OC3=C2C(=O)CC(C)C3)c(OC)c1OC (stereo not given) | 102 | 134% (inactive) | 102% (inactive) | 101% (inactive) | 100% (inactive) | 3.42% (inactive) | 96.6 | 100 | 2.86% (inactive) | -4.83% (inactive) |
| COc1cc(NC(=O)Cc2nn(C)c(=O)c3ccccc23)cc(OC)c1 | 87.5 | 91.5% (inactive) | 87.5% (inactive) | 73% (inactive) | 84.3% (inactive) | -2.83% (inactive) | 87.1 | 84.3 | -2.24% (inactive) | -2.9% (inactive) |
| CC1=C(C(=O)Nc2ccccc2)C(c2cccs2)C(C#N)=C(SCC#N)N1 (stereo not given) | 104 | 96.5% (inactive) | 104% (inactive) | 64% (inactive) | 82.8% (inactive) | -13.4% (inactive) | 96.2 | 82.8 | -0.4% (inactive) | 19.2% (inactive) |
| COc1ccc(C2CC(=O)C(C=NCCN3CCOCC3)=C(O)C2)cc1 (stereo not given) | 87.5 | 87% (inactive) | 87.5% (inactive) | 85.7% (inactive) | 98.5% (inactive) | 2.73% (inactive) | 95.8 | 98.5 | -0.79% (inactive) | 8.69% (inactive) |
| Cc1[nH]c(=O)[nH]c(=O)c1S(=O)(=O)Nc1ccc(Oc2ccccc2)cc1 | 96 | 84.5% (inactive) | 96% (inactive) | 93.6% (inactive) | 97.8% (inactive) | 10.3% (inactive) | 87.5 | 97.8 | -0.66% (inactive) | 1.45% (inactive) |
| COc1ccc(-c2noc(CSc3nc(N)c(-c4ccccc4)c(=O)[nH]3)n2)cc1OC | 106 | 94.5% (inactive) | 106% (inactive) | 94.6% (inactive) | 84.7% (inactive) | -0.7% (inactive) | 85.4 | 84.7 | -4.13% (inactive) | -3.97% (inactive) |
| N#Cc1nc(COc2ccc(Br)cc2)oc1N1CCCC1 | 99 | 90% (inactive) | 99% (inactive) | 89.4% (inactive) | 87.5% (inactive) | 0.745% (inactive) | 86.7 | 87.5 | -7.07% (inactive) | 0.66% (inactive) |
| CNC(=O)CC(C(=O)O)c1ccc(OCC(C)C)cc1 (stereo not given) | 90.5 | 102% (inactive) | 90.5% (inactive) | 84.4% (inactive) | 93.9% (inactive) | 4.75% (inactive) | 89.2 | 93.9 | -2.11% (inactive) | 9.84% (inactive) |
| O=C(O)C1CC(=O)N(c2ccc(OCc3ccccc3Cl)cc2)C1 (stereo not given) | 83 | 92.5% (inactive) | 83% (inactive) | 95.9% (inactive) | 90% (inactive) | 8.43% (inactive) | 81.6 | 90 | 0% (inactive) | 17.8% (inactive) |
| CCOC(=O)CNC(=O)CSc1ncnc2c1cnn2-c1ccccc1 | 87.5 | 94% (inactive) | 87.5% (inactive) | 97.4% (inactive) | 102% (inactive) | 6.58% (inactive) | 95.1 | 102 | -4% (inactive) | -2.26% (inactive) |
| COc1cc(C(=O)Nc2ccc(-n3cnnn3)c(C)c2)cc(OC)c1OC | 105 | 95.5% (inactive) | 105% (inactive) | 99.8% (inactive) | 74% (inactive) | -24.8% (inactive) | 98.8 | 74 | -2.08% (inactive) | -7.3% (inactive) |
| Cc1nc(N2CCOCC2)[nH]c(=O)c1CCC(C)C | 120 | 82% (inactive) | 120% (inactive) | 87.7% (inactive) | 91.9% (inactive) | 0.88% (inactive) | 91 | 91.9 | -1.58% (inactive) | 1.11% (inactive) |
| CCOC(=O)CSc1nc2cccnc2n1-c1ccc(F)cc1 | 108 | 117% (inactive) | 108% (inactive) | 103% (inactive) | 102% (inactive) | 9.83% (inactive) | 92.4 | 102 | -4.8% (inactive) | -8.1% (inactive) |
| OCC#CCSc1nnc(-c2ccccc2Br)o1 | 118 | 109% (inactive) | 118% (inactive) | 85.3% (inactive) | 86.2% (inactive) | 5.93% (inactive) | 80.2 | 86.2 | 0% (inactive) | 4.26% (inactive) |
| Cc1cc(Nc2ccccc2N2CCOCC2)n2ncnc2n1 | 94.5 | 96% (inactive) | 94.5% (inactive) | 88% (inactive) | 97.1% (inactive) | -0.715% (inactive) | 97.8 | 97.1 | -2.43% (inactive) | 4.6% (inactive) |
| COCCCNC(=O)C1CCCN(C(=O)Nc2ccc(OC)cc2)C1 (stereo not given) | 98 | 89% (inactive) | 98% (inactive) | 100% (inactive) | 90.4% (inactive) | 6.8% (inactive) | 83.6 | 90.4 | -7.03% (inactive) | 1.83% (inactive) |
| O=C(c1ccco1)N1CCN(S(=O)(=O)c2ccc(C3CCCCC3)cc2)CC1 | 96 | 97.5% (inactive) | 96% (inactive) | 99.9% (inactive) | 85.6% (inactive) | 0.505% (inactive) | 85.1 | 85.6 | -4.53% (inactive) | 2.42% (inactive) |
| Cc1cc(C)c(NC(=O)C2CCCN2CCO)c(C)c1 (stereo not given) | 83 | 135% (inactive) | 83% (inactive) | 108% (inactive) | 86.5% (inactive) | -3.78% (inactive) | 90.3 | 86.5 | 0.79% (inactive) | -8.69% (inactive) |
| O=C1CS/C(=N\C(=O)N2c3ccccc3Sc3ccccc32)N1 | 102 | 98.5% (inactive) | 102% (inactive) | 94% (inactive) | 105% (inactive) | 14.4% (inactive) | 90.2 | 105 | -7.07% (inactive) | 1.29% (inactive) |
| Cc1ccc(NC(=O)C2CC=CCC2C(=O)N2CCCCC2)cc1 (stereo not given) | 71 | 76.5% (inactive) | 71% (inactive) | 95.7% (inactive) | 95.7% (inactive) | 12.5% (inactive) | 83.2 | 95.7 | -5.54% (inactive) | -1.31% (inactive) |

Reference: PubChem BioAssay
